From ChEMBL document CHEMBL3769383, “Cefsulodin Inspired Potent and Selective Inhibitors of mPTPB, a Virulent Phosphatase from Mycobacterium tuberculosis” (ACS Med Chem Lett, 2015)
The source made the active and inactive calls. The rule behind the calls is not given here.

What was measured:
BL21-DE3 = assay: Potency index, ratio of SPAA IC50 to compound IC50 for Mycobacterium tuberculosis PTPB expressed in Escherichia coli BL21/DE3 cells
[1] = Inhibition of Mycobacterium tuberculosis PTPB expressed in Escherichia coli BL21/DE3 cells using pNPP as substrate after 5 mins by spectrophotometry
[2] = system: Mycobacterium tuberculosis; assay: Selectivity ratio of IC50 for Mycobacterium tuberculosis PTPA to IC50 for Mycobacterium tuberculosis PTPB
RAW264.7 [3] = assay: Inhibition of Mycobacterium tuberculosis PTPB transfected in mouse RAW264.7 cells assessed as increase in p38 phosphorylation pre-treated for 1 hrs followed by stimulation with IFNgamma for 1 hr by Western blotting method; type: cell-based
[4] = Reversible competitive inhibition of Mycobacterium tuberculosis PTPB expressed in Escherichia coli BL21/DE3 cells using pNPP as substrate after 5 mins by Lineweaver-Burk plot analysis
[5] = Selectivity ratio of IC50 for PTPgamma (unknown origin) to IC50 for Mycobacterium tuberculosis PTPB
How it was run: (§1)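 Each phosphatase in the 25-enzyme panel was tested for inhibition at 200 μM compound. The mPTPB IC50 was determined against mPTPB-catalysed hydrolysis of para-nitrophenyl phosphate. The ratio is the panel-enzyme IC50 divided by the mPTPB IC50.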

[6] = Selectivity ratio of IC50 for Laforin (unknown origin) to IC50 for Mycobacterium tuberculosis PTPB
[7] = Selectivity ratio of IC50 for PTPbeta (unknown origin) to IC50 for Mycobacterium tuberculosis PTPB; how it was run: as §1
[8] = target: Mitogen-activated protein kinase 1 and 3 (ERK2 and ERK1) (Mus musculus) (UniProt P63085+Q63844); assay: Effect on ERK1/2 phosphorylation in mouse RAW264.7 cells transfected with empty vector at 10 to 40 nM pre-treated for 1 hrs followed by stimulation with IFNgamma for 1 hr by Western blotting method; type: cell-based
[9] = Selectivity ratio of IC50 for VHX (unknown origin) to IC50 for Mycobacterium tuberculosis PTPB; how it was run: as §1
[10] = target: MAP kinase p38 (Mus musculus) (UniProt P47811+O08911+Q9WUI1+Q9Z1B7); assay: Effect on p38 phosphorylation in mouse RAW264.7 cells transfected with empty vector at 10 to 40 nM pre-treated for 1 hrs followed by stimulation with IFNgamma for 1 hr by Western blotting method; type: cell-based
[11] = target: Receptor-type tyrosine-protein phosphatase S (Homo sapiens) (UniProt Q13332); assay: Inhibition of PTPsigma (unknown origin) using pNPP as substrate at 200 uM after 5 mins by spectrophotometry
How it was run: (§2)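 Single-point screen: the test compound is present at 200 μM in the assay (a compound concentration, not a substrate level). The read-out is phosphatase-catalysed hydrolysis of para-nitrophenyl phosphate.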

[12] = target: Tyrosine-protein phosphatase non-receptor type 2 (Homo sapiens) (UniProt P17706); assay: Inhibition of TC-PTP (unknown origin) using pNPP as substrate at 200 uM after 5 mins by spectrophotometry; how it was run: as §2
[13] = Selectivity ratio of IC50 for PTPH1 (unknown origin) to IC50 for Mycobacterium tuberculosis PTPB; how it was run: as §1
[14] = Selectivity ratio of IC50 for Meg2 (unknown origin) to IC50 for Mycobacterium tuberculosis PTPB
[15] = target: Receptor-type tyrosine-protein phosphatase alpha (Homo sapiens) (UniProt P18433); assay: Inhibition of PTPalpha (unknown origin) using pNPP as substrate at 200 uM after 5 mins by spectrophotometry; how it was run: as §2
[16] = Selectivity ratio of IC50 for SHP1 (unknown origin) to IC50 for Mycobacterium tuberculosis PTPB; how it was run: as §1
[17] = target: Receptor-type tyrosine-protein phosphatase beta (Homo sapiens) (UniProt P23467); assay: Inhibition of PTPbeta (unknown origin) using pNPP as substrate at 200 uM after 5 mins by spectrophotometry; how it was run: as §2
Chain of Receptor-type tyrosine-protein phosphatase beta (Homo sapiens) (P23467 23-1997 limits assumed): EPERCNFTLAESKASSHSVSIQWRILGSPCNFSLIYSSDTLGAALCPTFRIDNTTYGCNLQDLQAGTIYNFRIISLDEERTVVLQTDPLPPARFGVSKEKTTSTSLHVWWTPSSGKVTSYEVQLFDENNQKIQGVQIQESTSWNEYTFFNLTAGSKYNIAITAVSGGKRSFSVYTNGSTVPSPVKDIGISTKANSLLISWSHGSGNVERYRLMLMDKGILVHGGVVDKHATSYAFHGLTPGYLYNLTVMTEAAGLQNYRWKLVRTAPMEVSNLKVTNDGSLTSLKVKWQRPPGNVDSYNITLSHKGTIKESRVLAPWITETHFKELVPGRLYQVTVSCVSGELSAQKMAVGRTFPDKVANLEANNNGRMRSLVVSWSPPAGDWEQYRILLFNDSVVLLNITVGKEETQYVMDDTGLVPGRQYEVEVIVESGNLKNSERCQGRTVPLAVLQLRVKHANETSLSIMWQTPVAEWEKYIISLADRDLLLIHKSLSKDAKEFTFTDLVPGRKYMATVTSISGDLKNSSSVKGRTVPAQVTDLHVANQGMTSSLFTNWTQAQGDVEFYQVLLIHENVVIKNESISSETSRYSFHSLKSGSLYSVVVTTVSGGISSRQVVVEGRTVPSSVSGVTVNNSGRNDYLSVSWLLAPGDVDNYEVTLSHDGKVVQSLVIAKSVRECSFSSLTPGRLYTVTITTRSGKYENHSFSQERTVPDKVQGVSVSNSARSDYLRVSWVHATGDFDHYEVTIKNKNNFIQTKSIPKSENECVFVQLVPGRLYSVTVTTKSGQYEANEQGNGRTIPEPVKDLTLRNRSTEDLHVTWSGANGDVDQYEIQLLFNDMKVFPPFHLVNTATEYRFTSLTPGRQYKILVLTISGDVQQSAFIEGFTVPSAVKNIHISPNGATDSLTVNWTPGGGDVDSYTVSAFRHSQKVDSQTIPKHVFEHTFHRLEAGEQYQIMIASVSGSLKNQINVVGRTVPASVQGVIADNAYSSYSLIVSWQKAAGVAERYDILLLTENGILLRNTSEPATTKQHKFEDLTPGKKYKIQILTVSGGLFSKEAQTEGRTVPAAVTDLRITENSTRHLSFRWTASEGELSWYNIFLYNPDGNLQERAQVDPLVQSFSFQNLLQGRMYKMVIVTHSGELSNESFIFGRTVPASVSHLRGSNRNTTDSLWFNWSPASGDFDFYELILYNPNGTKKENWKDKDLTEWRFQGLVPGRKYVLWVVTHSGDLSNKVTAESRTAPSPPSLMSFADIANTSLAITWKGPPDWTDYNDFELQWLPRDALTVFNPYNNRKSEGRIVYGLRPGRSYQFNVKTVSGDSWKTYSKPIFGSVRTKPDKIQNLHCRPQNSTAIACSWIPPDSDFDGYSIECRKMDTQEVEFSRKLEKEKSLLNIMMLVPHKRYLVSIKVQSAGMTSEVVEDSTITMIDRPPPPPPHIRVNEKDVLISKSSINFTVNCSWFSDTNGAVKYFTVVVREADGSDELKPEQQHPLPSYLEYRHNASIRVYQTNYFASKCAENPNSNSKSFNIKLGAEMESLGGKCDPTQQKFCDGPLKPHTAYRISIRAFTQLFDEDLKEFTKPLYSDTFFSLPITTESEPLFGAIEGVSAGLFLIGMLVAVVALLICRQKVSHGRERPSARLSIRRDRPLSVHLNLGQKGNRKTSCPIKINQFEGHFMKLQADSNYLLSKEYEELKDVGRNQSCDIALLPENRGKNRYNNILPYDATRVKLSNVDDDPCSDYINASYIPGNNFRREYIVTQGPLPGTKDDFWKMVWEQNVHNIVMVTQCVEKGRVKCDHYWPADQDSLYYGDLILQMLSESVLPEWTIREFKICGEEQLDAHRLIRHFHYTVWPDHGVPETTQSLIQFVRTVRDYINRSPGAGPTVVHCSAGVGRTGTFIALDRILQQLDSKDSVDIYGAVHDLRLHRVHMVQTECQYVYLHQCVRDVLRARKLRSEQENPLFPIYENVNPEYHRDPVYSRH

[18] = target: Low molecular weight phosphotyrosine protein phosphatase (Homo sapiens) (UniProt P24666); assay: Inhibition of LMWPTP (unknown origin) using pNPP as substrate at 200 uM after 5 mins by spectrophotometry; how it was run: as §2
Chain of Low molecular weight phosphotyrosine protein phosphatase (Homo sapiens) (P24666 whole entry): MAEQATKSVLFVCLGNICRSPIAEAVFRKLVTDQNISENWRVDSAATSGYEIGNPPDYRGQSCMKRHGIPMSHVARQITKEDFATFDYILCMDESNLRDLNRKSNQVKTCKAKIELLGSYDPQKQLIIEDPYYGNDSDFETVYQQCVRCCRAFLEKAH

[19] = target: Receptor-type tyrosine-protein phosphatase mu (Homo sapiens) (UniProt P28827); assay: Inhibition of PTPmu (unknown origin) using pNPP as substrate at 200 uM after 5 mins by spectrophotometry; how it was run: as §2
RAW264.7 [20] = assay: Inhibition of Mycobacterium tuberculosis PTPB transfected in mouse RAW264.7 cells assessed as increase in ERK1/2 phosphorylation pre-treated for 1 hrs followed by stimulation with IFNgamma for 1 hr by Western blotting method; type: cell-based
[21] = target: Tyrosine-protein phosphatase non-receptor type 6 (Homo sapiens) (UniProt P29350); assay: Inhibition of SHP1 (unknown origin) expressed in Escherichia coli using pNPP as substrate at 200 uM after 5 mins by spectrophotometry; how it was run: as §2
[22] = target: Tyrosine-protein phosphatase non-receptor type 7 (Homo sapiens) (UniProt P35236); assay: Inhibition of HePTP (unknown origin) expressed in Escherichia coli using pNPP as substrate at 200 uM after 5 mins by spectrophotometry; how it was run: as §2
[23] = target: Dual specificity protein phosphatase 3 (Homo sapiens) (UniProt P51452); assay: Inhibition of VHR (unknown origin) using pNPP as substrate at 200 uM after 5 mins by spectrophotometry; how it was run: as §2
Chain of Dual specificity protein phosphatase 3 (Homo sapiens) (P51452 whole entry, looked up): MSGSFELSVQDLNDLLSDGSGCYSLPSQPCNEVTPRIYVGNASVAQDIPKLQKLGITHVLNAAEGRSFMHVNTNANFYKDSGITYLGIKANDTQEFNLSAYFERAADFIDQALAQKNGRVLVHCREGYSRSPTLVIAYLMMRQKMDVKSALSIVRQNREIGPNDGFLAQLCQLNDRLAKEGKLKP

[24] = Selectivity ratio of IC50 for TC-PTP (unknown origin) to IC50 for Mycobacterium tuberculosis PTPB; how it was run: as §1
[25] = target: Receptor-type tyrosine-protein phosphatase F (Homo sapiens) (UniProt P10586); assay: Inhibition of LAR (unknown origin) using pNPP as substrate at 200 uM after 5 mins by spectrophotometry; how it was run: as §2
[26] = Selectivity ratio of IC50 for PTPmu (unknown origin) to IC50 for Mycobacterium tuberculosis PTPB; how it was run: as §1
[27] = Selectivity ratio of IC50 for CDC14A (unknown origin) to IC50 for Mycobacterium tuberculosis PTPB
[28] = target: Dual specificity protein phosphatase CDC14A (Homo sapiens) (UniProt Q9UNH5); assay: Inhibition of CDC14A (unknown origin) using pNPP as substrate at 200 uM after 5 mins by spectrophotometry; how it was run: as §2
[29] = Selectivity ratio of IC50 for LYP (unknown origin) to IC50 for Mycobacterium tuberculosis PTPB
[30] = target: Receptor-type tyrosine-protein phosphatase C (Homo sapiens) (UniProt P08575); assay: Inhibition of CD45 (unknown origin) expressed in Escherichia coli using pNPP as substrate at 200 uM after 5 mins by spectrophotometry; how it was run: as §2
[31] = Selectivity ratio of IC50 for PP5 (unknown origin) to IC50 for Mycobacterium tuberculosis PTPB
[32] = target: RAC-alpha serine/threonine-protein kinase (Mus musculus) (UniProt P31750); assay: Effect on Akt phosphorylation in mouse RAW264.7 cells transfected with empty vector at 10 to 40 nM pre-treated for 1 hrs followed by stimulation with IFNgamma for 1 hr by Western blotting method; type: cell-based
[33] = target: Tyrosine-protein phosphatase non-receptor type 3 (Homo sapiens) (UniProt P26045); assay: Inhibition of PTPH1 (unknown origin) using pNPP as substrate at 200 uM after 5 mins by spectrophotometry; how it was run: as §2
[34] = target: Dual specificity protein phosphatase 10 (Homo sapiens) (UniProt Q9Y6W6); assay: Inhibition of MKP5 (unknown origin) using pNPP as substrate at 200 uM after 5 mins by spectrophotometry; how it was run: as §2
Chain of Dual specificity protein phosphatase 10 (Homo sapiens) (Q9Y6W6 whole entry): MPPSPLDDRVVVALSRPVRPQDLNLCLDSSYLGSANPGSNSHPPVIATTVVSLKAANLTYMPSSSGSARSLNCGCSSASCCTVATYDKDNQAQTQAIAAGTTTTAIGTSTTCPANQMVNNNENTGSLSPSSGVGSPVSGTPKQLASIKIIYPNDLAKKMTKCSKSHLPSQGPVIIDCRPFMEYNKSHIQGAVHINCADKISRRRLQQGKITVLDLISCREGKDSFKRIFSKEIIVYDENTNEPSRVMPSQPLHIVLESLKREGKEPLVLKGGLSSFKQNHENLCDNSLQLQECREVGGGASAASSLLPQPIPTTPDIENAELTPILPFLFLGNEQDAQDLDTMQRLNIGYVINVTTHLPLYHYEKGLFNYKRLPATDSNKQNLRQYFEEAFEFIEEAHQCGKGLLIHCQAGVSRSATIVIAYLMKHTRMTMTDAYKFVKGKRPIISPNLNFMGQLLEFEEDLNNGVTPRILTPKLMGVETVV

[35] = Selectivity ratio of IC50 for FAP1 (unknown origin) to IC50 for Mycobacterium tuberculosis PTPB
[36] = target: Serine/threonine-protein phosphatase 5 (Homo sapiens) (UniProt P53041); assay: Inhibition of PP5 (unknown origin) using pNPP as substrate at 200 uM after 5 mins by spectrophotometry; how it was run: as §2
Chain of Serine/threonine-protein phosphatase 5 (Homo sapiens) (P53041 whole entry): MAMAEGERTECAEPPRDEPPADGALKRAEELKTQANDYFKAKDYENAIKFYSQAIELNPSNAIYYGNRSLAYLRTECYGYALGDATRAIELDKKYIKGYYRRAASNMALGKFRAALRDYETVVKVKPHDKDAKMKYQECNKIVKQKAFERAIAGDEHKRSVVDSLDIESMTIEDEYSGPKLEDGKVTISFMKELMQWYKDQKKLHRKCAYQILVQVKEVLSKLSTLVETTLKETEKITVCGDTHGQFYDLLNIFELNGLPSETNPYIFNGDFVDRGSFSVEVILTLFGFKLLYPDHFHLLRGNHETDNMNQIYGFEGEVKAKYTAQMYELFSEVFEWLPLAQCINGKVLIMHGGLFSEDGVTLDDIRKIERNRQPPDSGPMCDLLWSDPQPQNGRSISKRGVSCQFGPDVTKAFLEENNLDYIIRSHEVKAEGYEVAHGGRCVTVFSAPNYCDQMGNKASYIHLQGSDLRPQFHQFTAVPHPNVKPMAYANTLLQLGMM

[37] = target: Low molecular weight protein-tyrosine phosphatase A (Mycobacterium tuberculosis) (UniProt P9WIA1); assay: Inhibition of Mycobacterium tuberculosis PTPA expressed in Escherichia coli using pNPP as substrate at 200 uM after 5 mins by spectrophotometry; how it was run: as §2
Chain of Low molecular weight protein-tyrosine phosphatase A (Mycobacterium tuberculosis) (P9WIA1 whole entry): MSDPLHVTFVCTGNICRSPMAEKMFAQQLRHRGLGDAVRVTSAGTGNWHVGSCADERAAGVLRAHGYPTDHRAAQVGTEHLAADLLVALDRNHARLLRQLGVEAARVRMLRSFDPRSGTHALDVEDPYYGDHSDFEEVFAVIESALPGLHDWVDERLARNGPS

[38] = Selectivity ratio of IC50 for LAR (unknown origin) to IC50 for Mycobacterium tuberculosis PTPB
[39] = Selectivity ratio of IC50 for MKP5 (unknown origin) to IC50 for Mycobacterium tuberculosis PTPB
[40] = target: Tyrosine-protein phosphatase non-receptor type 9 (Homo sapiens) (UniProt P43378); assay: Inhibition of Meg2 (unknown origin) using pNPP as substrate at 200 uM after 5 mins by spectrophotometry; how it was run: as §2
RAW264.7 [41] = assay: Inhibition of Mycobacterium tuberculosis PTPB transfected in mouse RAW264.7 cells decrease in Akt phosphorylation pre-treated for 1 hrs followed by stimulation with IFNgamma for 1 hr by Western blotting method; type: cell-based
[42] = Selectivity ratio of IC50 for VHR (unknown origin) to IC50 for Mycobacterium tuberculosis PTPB; how it was run: as §1
[43] = target: Tyrosine-protein phosphatase non-receptor type 22 (Homo sapiens) (UniProt Q9Y2R2); assay: Inhibition of LYP (unknown origin) expressed in Escherichia coli using pNPP as substrate at 200 uM after 5 mins by spectrophotometry; how it was run: as §2
[44] = Selectivity ratio of IC50 for PTPepsilon (unknown origin) to IC50 for Mycobacterium tuberculosis PTPB; how it was run: as §1
[45] = target: Dual specificity protein phosphatase 22 (Homo sapiens) (UniProt Q9NRW4); assay: Inhibition of VHX (unknown origin) expressed in Escherichia coli using pNPP as substrate at 200 uM after 5 mins by spectrophotometry; how it was run: as §2
Chain of Dual specificity protein phosphatase 22 (Homo sapiens) (Q9NRW4 whole entry): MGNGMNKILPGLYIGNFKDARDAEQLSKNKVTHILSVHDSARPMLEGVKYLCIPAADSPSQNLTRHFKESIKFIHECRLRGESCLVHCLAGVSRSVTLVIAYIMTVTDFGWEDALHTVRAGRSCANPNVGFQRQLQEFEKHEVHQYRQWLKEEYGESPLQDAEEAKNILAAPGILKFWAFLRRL

[46] = target: Receptor-type tyrosine-protein phosphatase gamma (Homo sapiens) (UniProt P23470); assay: Inhibition of PTPgamma (unknown origin) using pNPP as substrate at 200 uM after 5 mins by spectrophotometry; how it was run: as §2
Laforin (Homo sapiens) = Laforin (Homo sapiens) (UniProt O95278); assay: Inhibition of Laforin (unknown origin) using pNPP as substrate at 200 uM after 5 mins by spectrophotometry; how it was run: as §2
[47] = Selectivity ratio of IC50 for CD45 (unknown origin) to IC50 for Mycobacterium tuberculosis PTPB
[48] = Selectivity ratio of IC50 for LMWPTP (unknown origin) to IC50 for Mycobacterium tuberculosis PTPB
[49] = Selectivity ratio of IC50 for HePTP (unknown origin) to IC50 for Mycobacterium tuberculosis PTPB
[50] = Selectivity ratio of IC50 for PTPalpha (unknown origin) to IC50 for Mycobacterium tuberculosis PTPB; how it was run: as §1
[51] = target: Receptor-type tyrosine-protein phosphatase epsilon (Homo sapiens) (UniProt P23469); assay: Inhibition of PTPepsilon (unknown origin) using pNPP as substrate at 200 uM after 5 mins by spectrophotometry; how it was run: as §2
Chain of Receptor-type tyrosine-protein phosphatase epsilon (Homo sapiens) (P23469 whole entry): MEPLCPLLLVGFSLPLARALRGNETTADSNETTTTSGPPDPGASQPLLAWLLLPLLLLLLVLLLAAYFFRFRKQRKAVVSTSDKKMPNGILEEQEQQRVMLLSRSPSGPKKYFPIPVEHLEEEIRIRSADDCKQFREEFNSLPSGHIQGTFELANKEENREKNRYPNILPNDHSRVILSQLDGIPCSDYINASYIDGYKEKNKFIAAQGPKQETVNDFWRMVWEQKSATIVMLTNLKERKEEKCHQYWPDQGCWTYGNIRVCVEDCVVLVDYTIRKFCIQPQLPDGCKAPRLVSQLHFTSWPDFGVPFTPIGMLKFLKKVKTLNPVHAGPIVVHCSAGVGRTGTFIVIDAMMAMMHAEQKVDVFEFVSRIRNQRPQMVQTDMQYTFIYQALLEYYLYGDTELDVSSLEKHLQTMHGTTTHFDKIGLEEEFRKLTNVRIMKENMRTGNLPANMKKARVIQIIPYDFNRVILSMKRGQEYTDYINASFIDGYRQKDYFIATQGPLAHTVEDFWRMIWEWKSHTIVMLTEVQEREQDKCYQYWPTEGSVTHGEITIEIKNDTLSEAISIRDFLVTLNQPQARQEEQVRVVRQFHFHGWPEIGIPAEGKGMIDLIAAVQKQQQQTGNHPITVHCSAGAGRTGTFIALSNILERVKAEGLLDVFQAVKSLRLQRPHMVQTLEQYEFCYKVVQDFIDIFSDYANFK

[52] = target: Tyrosine-protein phosphatase non-receptor type 1 (Homo sapiens) (UniProt P18031); assay: Inhibition of PTP1B (unknown origin) expressed in Escherichia coli using pNPP as substrate at 200 uM after 5 mins by spectrophotometry; how it was run: as §2
Chain of Tyrosine-protein phosphatase non-receptor type 1 (Homo sapiens) (P18031 whole entry): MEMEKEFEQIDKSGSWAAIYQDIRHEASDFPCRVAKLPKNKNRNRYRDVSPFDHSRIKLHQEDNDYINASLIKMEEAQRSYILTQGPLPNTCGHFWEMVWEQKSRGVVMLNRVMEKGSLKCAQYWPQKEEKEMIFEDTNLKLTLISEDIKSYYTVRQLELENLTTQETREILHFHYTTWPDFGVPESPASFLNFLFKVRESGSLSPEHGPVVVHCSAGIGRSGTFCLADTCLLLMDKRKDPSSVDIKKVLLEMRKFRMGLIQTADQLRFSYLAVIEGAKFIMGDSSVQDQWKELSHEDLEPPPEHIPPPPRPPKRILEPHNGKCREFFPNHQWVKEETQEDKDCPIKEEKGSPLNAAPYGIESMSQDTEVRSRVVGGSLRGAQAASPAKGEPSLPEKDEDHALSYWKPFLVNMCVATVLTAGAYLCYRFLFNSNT

[53] = target: Tyrosine-protein phosphatase non-receptor type 13 (Homo sapiens) (UniProt Q12923); assay: Inhibition of FAP1 (unknown origin) expressed in Escherichia coli using pNPP as substrate at 200 uM after 5 mins by spectrophotometry; how it was run: as §2
[54] = target: Tyrosine-protein phosphatase non-receptor type 11 (Homo sapiens) (UniProt Q06124); assay: Inhibition of SHP2 (unknown origin) expressed in Escherichia coli using pNPP as substrate at 200 uM after 5 mins by spectrophotometry; how it was run: as §2
[55] = Selectivity ratio of IC50 for PTP1B (unknown origin) to IC50 for Mycobacterium tuberculosis PTPB
[56] = Selectivity ratio of IC50 for PTPsigma (unknown origin) to IC50 for Mycobacterium tuberculosis PTPB; how it was run: as §1
[57] = Selectivity ratio of IC50 for SHP2 (unknown origin) to IC50 for Mycobacterium tuberculosis PTPB; how it was run: as §1

O=C(Nc1ccccc1)C(c1ccccc1)S(=O)(=O)O (racemic)
Ratio IC50 (BL21-DE3): 180 | IC50 [1]: 1000 nM

O=C(NC1CC1)C(c1ccccc1)S(=O)(=O)O (racemic)
Ratio IC50 (BL21-DE3): 32 | IC50 [1]: 5600 nM

O=C(C(c1ccccc1)S(=O)(=O)O)N1CCCC2CCCCC21 (racemic)
Ratio IC50 [2]: > 10000 | inhibition (RAW264.7 [3]): Dose-dependent effect | Ki [4]: 7.9 nM | Ratio IC50 [5]: > 10000 | Ratio IC50 [6]: > 10000 | Ratio IC50 [7]: > 10000 | Activity [8]: inactive | Ratio IC50 [9]: > 10000 | Activity [10]: inactive | inhibition [11]: inactive | inhibition [12]: inactive | Ratio IC50 [13]: > 10000 | Ratio IC50 [14]: > 10000 | inhibition [15]: inactive | Ratio IC50 [16]: > 10000 | inhibition [17]: inactive | inhibition [18]: inactive | inhibition [19]: inactive | inhibition (RAW264.7 [20]): Dose-dependent effect | inhibition [21]: inactive | inhibition [22]: inactive | inhibition [23]: inactive | Ratio IC50 [24]: > 10000 | inhibition [25]: inactive | Ratio IC50 [26]: > 10000 | Ratio IC50 [27]: > 10000 | inhibition [28]: inactive | Ratio IC50 [29]: > 10000 | inhibition [30]: inactive | Ratio IC50 [31]: > 10000 | Activity [32]: inactive | inhibition [33]: inactive | inhibition [34]: inactive | Ratio IC50 [35]: > 10000 | inhibition [36]: inactive | inhibition [37]: inactive | Ratio IC50 [38]: > 10000 | Ratio IC50 [39]: > 10000 | inhibition [40]: inactive | inhibition (RAW264.7 [41]): Dose-dependent effect | Ratio IC50 [42]: > 10000 | inhibition [43]: inactive | Ratio IC50 [44]: > 10000 | inhibition [45]: inactive | inhibition [46]: inactive | inhibition (Laforin (Homo sapiens)): inactive | Ratio IC50 [47]: > 10000 | Ratio IC50 [48]: > 10000 | Ratio IC50 [49]: > 10000 | Ratio IC50 [50]: > 10000 | inhibition [51]: inactive | IC50 [1]: 18 nM | inhibition [52]: inactive | inhibition [53]: inactive | inhibition [54]: inactive | Ratio IC50 [55]: > 10000 | Ratio IC50 [56]: > 10000 | Ratio IC50 [57]: > 10000
